# Measurements taken from PubChem BioAssay AID540322 (Johns Hopkins Ion Channel Center, 2011).
# Target: Potassium channel subfamily K member 9 (Homo sapiens) (UniProt Q9NPC2)
# Assay: concentration-dependent TASK-3 (KCNK9) blockade – HEK293 cells, thallium flux, round II, SAR follow-up (AID 540322)
# Settings: HEK293-KCNK9, FluxOR thallium flux fluorescence
# In short: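 System: stable KCNK9-expressing HEK293 cells; Also added: K2SO4 plus Tl2SO4 stimulus (5x stock); Doses: multi-concentration series; Times: dye 90 min, compound 20 min, room temperature; Detection: FluxOR thallium-sensitive dye fluorescence, 110 s kinetic read post-stimulus; Evaluation: IC50 from normalized fluorescence change; Repeats: replicate concentration-response data per compound.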
# Sequence of Potassium channel subfamily K member 9 (Homo sapiens) (Q9NPC2 whole entry, looked up): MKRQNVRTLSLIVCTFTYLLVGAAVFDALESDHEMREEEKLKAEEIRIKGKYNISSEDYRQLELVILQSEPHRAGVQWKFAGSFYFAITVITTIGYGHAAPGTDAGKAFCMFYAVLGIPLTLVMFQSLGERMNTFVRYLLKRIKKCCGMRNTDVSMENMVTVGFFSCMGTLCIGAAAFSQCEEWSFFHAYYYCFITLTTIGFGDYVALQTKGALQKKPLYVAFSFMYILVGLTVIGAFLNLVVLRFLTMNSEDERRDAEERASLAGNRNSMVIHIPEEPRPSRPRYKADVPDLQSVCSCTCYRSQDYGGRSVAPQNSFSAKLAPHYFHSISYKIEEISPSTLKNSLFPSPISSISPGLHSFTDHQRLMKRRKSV
row,Structure (SMILES),IC50
1,COc1ccccc1NC(=O)c1cccc(NC(=O)c2ccccc2)c1,1410 nM
2,CCOc1ccccc1NC(=O)c1cccc(NC(=O)CC2CCCCC2)c1,1920 nM
3,CCOc1ccccc1NC(=O)c1cccc(NC(=O)c2cccc(C(F)(F)F)c2)c1,1380 nM
4,COc1ccccc1C(=O)Nc1cccc(NC(=O)c2ccccc2)c1,1740 nM
5,COc1ccccc1C(=O)Nc1cccc(NC(=O)c2ccccc2OC)c1,3620 nM
6,COc1cccc(OC)c1C(=O)Nc1cccc(NC(=O)c2cccc(C)c2)c1,19200 nM
7,Cc1cccc(C(=O)Nc2cccc(NC(=O)c3cccc(C)c3)c2)c1,990 nM
8,COc1cccc(-c2n[nH]c(=S)n2C(C)C2CC3CCC2C3)c1 (stereo not given),210 nM
9,Cc1cccc(C(=O)Nc2cccc(NC(=O)c3ccccc3C)c2)c1,940 nM
10,COc1ccccc1NC(=O)c1cccc(NC(=O)c2ccccc2C(F)(F)F)c1,1320 nM
11,COc1ccccc1NC(=O)c1cccc(NC(=O)CC2CCCC2)c1,2630 nM
12,Cc1ccccc1-c1n[nH]c(=S)n1C(C)C1CC2CCC1C2 (stereo not given),720 nM
13,CC(C1CC2CCC1C2)n1c(-c2ccccc2Cl)n[nH]c1=S (stereo not given),470 nM
14,COc1ccccc1C(=O)Nc1cccc(NC(=O)c2cccc(C)c2)c1,2720 nM
15,CCOc1ccccc1C(=O)Nc1cccc(NC(=O)c2ccccc2OC)c1,1980 nM
16,Cc1cccc(C(=O)Nc2cccc(NC(=O)c3ccccc3C(F)(F)F)c2)c1,12900 nM
17,Cc1cccc(C(=O)Nc2cccc(NC(=O)c3ccccc3OCC(C)C)c2)c1,3390 nM
18,CCOc1ccccc1NC(=O)c1cccc(NC(=O)c2ccccc2C)c1,4290 nM
19,COc1ccccc1C(=O)Nc1cccc(NC(=O)c2ccccc2OC(F)(F)F)c1,1170 nM

row,Structure (SMILES),IC50
1,CCOc1ccccc1NC(=O)c1cccc(NC(=O)C2CCCC2)c1,1840 nM
2,CCOc1ccccc1C(=O)Nc1cccc(NC(=O)C2CCCC2)c1,1110 nM
3,CCOc1ccccc1NC(=O)c1cccc(NC(=O)C2CC2)c1,10200 nM
4,CCOc1ccccc1NC(=O)c1cccc(NC(=O)c2ccccc2Cl)c1,2630 nM
5,COc1ccccc1NC(=O)c1cccc(NC(=O)c2ccccc2OC)c1,3020 nM
6,CC(C1CC2CCC1C2)n1c(-c2ccccc2)n[nH]c1=S (stereo not given),520 nM
7,Cc1cccc(C(=O)Nc2cccc(NC(=O)c3ccccc3OC(F)(F)F)c2)c1,1050 nM
8,Cc1cccc(C(=O)Nc2cccc(NC(=O)c3cccs3)c2)c1,6850 nM
9,CCOc1ccccc1NC(=O)c1cccc(NC(=O)CC2CCCC2)c1,4170 nM
10,Cc1cccc(C(=O)Nc2cccc(NC(=O)c3cccc(Cl)c3)c2)c1,13400 nM
11,CCOc1cccc(NC(=O)c2cccc(NC(=O)C3CCCC3)c2)c1,4070 nM
12,COc1ccccc1NC(=O)c1cccc(NC(=O)C2CCCC2)c1,1550 nM
13,CCOc1ccccc1NC(=O)c1cccc(NC(=O)c2ccccc2C(F)(F)F)c1,320 nM
14,Cc1cccc(C(=O)Nc2cccc(NC(=O)c3ccccc3Cl)c2)c1,19800 nM
15,Cc1cccc(C(=O)Nc2cccc(NC(=O)c3ccco3)c2)c1,1670 nM
16,CC(C1CC2CCC1C2)n1c(-c2ccsc2)n[nH]c1=S (stereo not given),1000 nM
17,CCOc1ccccc1NC(=O)c1cccc(NC(=O)c2ccccc2)c1,1430 nM
18,Cc1ccccc1C(=O)Nc1cccc(NC(=O)c2ccccc2)c1,6480 nM

# More lines, in order of falling IC50, values ahead:
row,IC50,Structure (SMILES)
1,30600 nM,CCOc1ccccc1NC(=O)c1cccc(NC(=O)C(C)(C)C)c1
2,29300 nM,COc1cccc(C(=O)Nc2cccc(NC(=O)c3cccc(C)c3)c2)c1
3,25900 nM,COc1cccc(C(=O)Nc2cccc(NC(=O)c3ccccc3)c2)c1
4,14700 nM,CCOc1ccccc1NC(=O)c1cccc(NC(=O)c2ccc(C)cc2)c1
5,11900 nM,Cc1cccc(C(=O)Nc2cccc(NC(=O)C3CCCCC3)c2)c1
6,10300 nM,CC(C1CC2CCC1C2)n1c(C2CCOC2)n[nH]c1=S (stereo not given)
7,8000 nM,O=C(Nc1cccc(NC(=O)C2CCCCC2)c1)c1ccccc1
8,7210 nM,O=C(Nc1cccc(NC(=O)c2ccccc2C(F)(F)F)c1)c1ccccc1
9,5780 nM,O=C(Nc1ccccc1Cl)c1cccc(NC(=O)C2CCCC2)c1
10,5370 nM,O=C(Nc1cccc(NC(=O)c2ccccn2)c1)c1ccccc1
11,4250 nM,CC(C1CC2CCC1C2)n1c(-c2ccoc2)n[nH]c1=S (stereo not given)
12,3490 nM,COc1ccccc1C(=O)Nc1cccc(NC(=O)c2ccccc2C)c1
13,2390 nM,Cc1cccc(C(=O)Nc2cccc(NC(=O)c3ccccc3C(C)C)c2)c1
14,2330 nM,CCOc1ccccc1NC(=O)c1cccc(NC(=O)c2cccc(OC)c2)c1
15,2160 nM,COc1ccccc1NC(=O)c1cccc(NC(=O)C2CCCCC2)c1
16,1840 nM,CCOc1ccccc1NC(=O)c1cccc(NC(=O)c2cccc(Cl)c2)c1
17,1820 nM,Cc1cccc(C(=O)Nc2cccc(NC(=O)c3ccccc3)c2)c1
18,1730 nM,COc1ccc(-c2n[nH]c(=S)n2C(C)C2CC3CCC2C3)cc1 (stereo not given)
19,1300 nM,CCOc1ccccc1NC(=O)c1cccc(NC(=O)C2CCCCC2)c1
20,1180 nM,CCOc1ccccc1NC(=O)c1cccc(NC(=O)c2ccccc2OC)c1
21,1040 nM,CCOc1ccccc1C(=O)Nc1cccc(NC(=O)c2ccccc2C(F)(F)F)c1
22,840 nM,COc1ccccc1-c1n[nH]c(=S)n1C(C)C1CC2CCC1C2 (stereo not given)
23,800 nM,CCOc1ccccc1NC(=O)c1cccc(NC(=O)c2ccccc2OC(F)(F)F)c1
24,740 nM,COc1ccccc1C(=O)Nc1cccc(NC(=O)c2ccccc2C(C)C)c1
25,570 nM,CCOc1ccccc1C(=O)Nc1cccc(NC(=O)c2cccc(C)c2)c1
26,440 nM,CC(C1CC2CCC1C2)n1c(-c2cccc(Cl)c2)n[nH]c1=S (stereo not given)
27,320 nM,CC(C1CC2CCC1C2)n1c(-c2ccco2)n[nH]c1=S (stereo not given)
28,290 nM,CCOc1ccccc1NC(=O)c1cccc(NC(=O)c2cccc(C)c2)c1
